IC50 and inhibition data for 14 compounds are collected here from ChEMBL document CHEMBL3612034, “Synthesis of bicoumarin thiophosphate derivatives as steroid sulfatase inhibitors” (Eur J Med Chem, 2015).

Usually IC50 stands for the concentration needed to halve the response being measured.

The source made the active and inactive calls. No cut-off for these calls is given here.

For assay [1], the target named is T1, Steryl-sulfatase (Homo sapiens, UniProt P08842).
T1 sequence (P08842 whole entry): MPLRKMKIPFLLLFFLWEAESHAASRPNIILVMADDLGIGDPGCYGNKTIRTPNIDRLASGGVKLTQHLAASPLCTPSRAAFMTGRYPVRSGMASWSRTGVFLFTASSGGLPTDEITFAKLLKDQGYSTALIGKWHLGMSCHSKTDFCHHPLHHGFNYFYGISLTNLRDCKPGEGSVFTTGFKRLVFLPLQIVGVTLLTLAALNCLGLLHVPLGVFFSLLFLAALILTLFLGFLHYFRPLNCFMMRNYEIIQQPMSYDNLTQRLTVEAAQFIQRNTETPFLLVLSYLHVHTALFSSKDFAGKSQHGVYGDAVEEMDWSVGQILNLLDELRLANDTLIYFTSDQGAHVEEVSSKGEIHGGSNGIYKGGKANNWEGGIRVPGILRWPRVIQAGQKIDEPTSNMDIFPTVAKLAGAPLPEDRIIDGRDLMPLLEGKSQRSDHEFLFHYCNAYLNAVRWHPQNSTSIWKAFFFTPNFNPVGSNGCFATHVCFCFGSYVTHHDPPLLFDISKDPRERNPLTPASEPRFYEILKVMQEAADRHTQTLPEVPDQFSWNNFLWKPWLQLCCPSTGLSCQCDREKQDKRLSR
Kind of assay: Inhibition of human placenta STS using NPS as substrate after 15 mins by microplate reader analysis. The gist of the method: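 Enzyme: STS extracted from human placenta and purified by multi-step chromatography. Each reaction held 20 mM Tris-HCl pH 7.4, 3 mM p-nitrophenyl sulfate (NPS), 5 U enzyme and graded inhibitor concentrations, and ran 15 min at 37 °C. Stopped with 1 M NaOH; released p-nitrophenol read at 405 nm. IC50 fitted from triplicate measurements.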

The target in assay [2] is T2, Steryl-sulfatase (Homo sapiens) (UniProt P08842).
T2 sequence (whole entry): T1 sequence (P08842 whole entry)
Kind of assay: Reversible inhibition of human placenta STS at 100 uM preincubated for 30 mins in standard condition followed by exchange of reaction environment. The gist of the method: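 Reversibility test: the standard placental STS/NPS assay (Tris-HCl pH 7.4, 37 °C) was run with compound at a single fixed concentration. Enzyme activity was then measured again after restoration by the same p-nitrophenol absorbance read-out at 405 nm. Basal and restored activities were compared.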

The target of assay [3] is T1, Steryl-sulfatase. Kind of assay: Inhibition of recombinant human STS transfected in CHO cells using MUS as substrate after 30 mins by fluorescence assay. The format is cell-based.
Assay [4] has as its target T2, Steryl-sulfatase (Homo sapiens). Kind of assay: Irreversible inhibition of human placenta STS at 100 uM preincubated for 30 mins in standard condition followed by exchange of reaction environment. In a few lines: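 Purified human placental STS was run under standard assay conditions (Tris-HCl pH 7.4, NPS substrate, 37 °C) with inhibitor present. Restored enzyme activity was then measured the same way, by p-nitrophenol absorbance at 405 nm after an NaOH stop. Basal and restored activities were compared to tell reversible from irreversible inhibition.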

In assay [5] the target is T1, Steryl-sulfatase. Kind of assay: Inhibition of human placenta STS. The gist of the method:
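Human placental STS purified to homogeneity by multi-step chromatography. Each reaction used 5 U enzyme, 20 mM Tris-HCl pH 7.4, 3 mM p-nitrophenyl sulfate (NPS) and a range of inhibitor concentrations, for 15 min at 37 °C. NaOH stopped the reaction, and released p-nitrophenol was read at 405 nm. IC50 came from the dose-response curve, run in triplicate.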

With `O=c1oc2cc(OP(=S)(Cl)Oc3ccc4c5c(c(=O)oc4c3)CCCCC5)ccc2c2c1CCCCC2`, the IC50 on Steryl-sulfatase [1] stood at 7.04 µM. Regarding `COP(=S)(Oc1ccc2c3c(c(=O)oc2c1)CCC3)Oc1ccc2c3c(c(=O)oc2c1)CCC3`, the IC50 at Steryl-sulfatase [1] stood at 75 µM. With `O=c1oc2cc(OP(O)(=S)Oc3ccc4c5c(c(=O)oc4c3)CCCC5)ccc2c2c1CCCC2`, the half-inhibitory concentration (IC50) at Steryl-sulfatase [1] is 0.86 µM. Further, the inhibition result in assay [2] is “Active”.

Turning to `NP(=S)(Oc1ccc2c3c(c(=O)oc2c1)CCCC3)Oc1ccc2c3c(c(=O)oc2c1)CCCC3`, the concentration for half-maximal inhibition (IC50) on Steryl-sulfatase [1] stood at 110 µM. With `CC(C)N(C(=O)C1=CC[C@H]2[C@@H]3CCc4cc(OS(N)(=O)=O)ccc4[C@H]3CC[C@]12C)C(C)C`, on Steryl-sulfatase [3], the concentration for half-maximal inhibition (IC50) was 0.004 µM. `COP(=S)(Oc1ccc2c3c(c(=O)oc2c1)CCCC3)Oc1ccc2c3c(c(=O)oc2c1)CCCC3` displayed an IC50 against Steryl-sulfatase [1] of 14.8 µM. `O=c1oc2cc(OP(O)(=S)Oc3ccc4c5c(c(=O)oc4c3)CCCCC5)ccc2c2c1CCCCC2` came in with a concentration for half-maximal inhibition (IC50) on Steryl-sulfatase [1] of 5.51 µM. On Steryl-sulfatase [1], `NP(=S)(Oc1ccc2c3c(c(=O)oc2c1)CCCCC3)Oc1ccc2c3c(c(=O)oc2c1)CCCCC3` yielded an IC50 of 88.8 µM. In the case of `O=c1oc2cc(OP(=S)(Cl)Oc3ccc4c5c(c(=O)oc4c3)CCC5)ccc2c2c1CCC2`, the half-maximal inhibitory concentration (IC50) against Steryl-sulfatase [1] came to 33.8 µM. Still for that read-out and setting: then `O=c1oc2cc(OP(O)(=S)Oc3ccc4c5c(c(=O)oc4c3)CCC5)ccc2c2c1CCC2`, with 26.9 µM.

Turning to `NP(=S)(Oc1ccc2c3c(c(=O)oc2c1)CCC3)Oc1ccc2c3c(c(=O)oc2c1)CCC3`, at Steryl-sulfatase [1], the IC50 is 74.3 µM. Turning to `O=c1oc2cc(OP(=S)(Cl)Oc3ccc4c5c(c(=O)oc4c3)CCCC5)ccc2c2c1CCCC2`, the concentration for half-maximal inhibition (IC50) against Steryl-sulfatase [1] came to 7.76 µM. Further, the inhibition result in assay [4] is “Active”.

As to `NS(=O)(=O)Oc1ccc2c(c1)OC(O)C1=C2CCCCC1` (configuration not stated), the half-inhibitory concentration (IC50) on Steryl-sulfatase [5] is 0.008 µM. As to `COP(=S)(Oc1ccc2c3c(c(=O)oc2c1)CCCCC3)Oc1ccc2c3c(c(=O)oc2c1)CCCCC3`, on Steryl-sulfatase [1], the IC50 was determined as 6.77 µM. For the same compound, the inhibition result in assay [4] was “Active”.
